Measurements taken from ChEMBL document CHEMBL1250448, “Inhibitor hijacking of Akt activation” (Nat Chem Biol, 2009).
The source made the active and inactive calls. The rule behind the calls is not given here.

How the values were obtained:
[1] = tested on: RAC-alpha serine/threonine-protein kinase (Homo sapiens), P31749 [M227G]; experiment: Induction of myristoylated AKT1 M227G mutant Ser473 hyperphosphorylation expressed in HEK293 cells after 30 mins by immunoblotting; details: HEK-293
[2] = tested on: RAC-alpha serine/threonine-protein kinase (Homo sapiens), P31749 [M227G]; experiment: Inhibition of myristoylated AKT1 M227G mutant expressed in HEK293T cells assessed as reduction of GSK3-beta Ser9 phosphorylation after 30 mins by immunoblotting; type: cell-based; details: HEK-293T
[3] = Inhibition of myristoylated AKT2 M225G mutant expressed in HEK293T cells by in vitro immunoprecipitation kinase assay; type: cell-based; details: hek-293t
Procedure, shortened: (§1)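 Myristoylated HA-tagged Akt (wild-type or analog-sensitive isoforms) was transfected by Lipofectamine into HEK293T cells. Cells were lysed in Tris pH 7.5/NaCl/EDTA/EGTA/Triton buffer with protease and phosphatase inhibitors. Akt was immunoprecipitated overnight at 4°C on BSA-blocked anti-HA matrix, and the washed immunoprecipitate was used for the in vitro kinase assay. IC50 was determined from kinase activity.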

[4] = molecular target: T1, RAC-alpha serine/threonine-protein kinase (Homo sapiens, UniProt P31749); experiment: Induction of AKT1 Thr308 phosphorylation expressed in IGF1-stimulated HEK293 cells treated 20 mins before IGF1 stimulation by immunoblotting; type: cell-based
T1 sequence (P31749 whole entry): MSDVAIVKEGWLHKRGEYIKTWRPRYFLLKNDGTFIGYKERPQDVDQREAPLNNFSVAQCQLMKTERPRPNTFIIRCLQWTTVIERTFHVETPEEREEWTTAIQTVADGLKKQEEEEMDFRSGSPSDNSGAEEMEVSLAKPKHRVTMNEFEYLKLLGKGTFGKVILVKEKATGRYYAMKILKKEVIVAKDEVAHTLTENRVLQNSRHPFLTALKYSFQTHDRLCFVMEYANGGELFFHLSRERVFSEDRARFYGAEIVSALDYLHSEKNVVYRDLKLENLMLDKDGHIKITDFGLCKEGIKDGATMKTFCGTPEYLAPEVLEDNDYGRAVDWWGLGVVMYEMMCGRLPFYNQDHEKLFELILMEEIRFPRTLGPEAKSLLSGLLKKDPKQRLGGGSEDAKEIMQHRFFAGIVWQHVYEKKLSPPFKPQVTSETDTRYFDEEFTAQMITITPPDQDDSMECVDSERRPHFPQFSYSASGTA
Procedure, shortened: (§2)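 HEK293 cells (not transfected), serum-starved overnight, then given inhibitor for 20 min before 50 ng/ml IGF-1 for a further 10 min. Cells detached in ice-cold Ca/Mg-free PBS with 0.04% EDTA and lysed in Tris pH 7.5 Triton buffer with protease/phosphatase inhibitors. Lysates cleared at 14000 g, protein equalised by Bradford, and pThr308, pSer473 and GSK3β pSer9 read by immunoblot with ECL.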

[5] = molecular target: T1, RAC-alpha serine/threonine-protein kinase; experiment: Induction of AKT1 Ser473 phosphorylation expressed in IGF1-stimulated HEK293 cells treated 20 mins before IGF1 stimulation by immunoblotting; type: cell-based
Procedure, shortened: as §2

HEK-293T [6] = experiment: Induction of myristoylated AKT3 M229G mutant Ser473 hyperphosphorylation expressed in HEK293T cells at 10 uM after 30 mins by immunoblotting; type: cell-based
[7] = molecular target: T1, RAC-alpha serine/threonine-protein kinase; experiment: Inhibition of wild type AKT1 expressed in HEK293 cells assessed as reduction of IGF1-induced GSK3-beta Ser9 phosphorylation treated 20 mins before IGF1 stimulation by immunoblotting; type: cell-based
Procedure, shortened: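 Untransfected HEK293 cells carrying endogenous Akt were serum-starved overnight. They were treated with compound for 20 min, then stimulated with 50 ng/ml IGF-1 for 10 min. DMSO stocks were diluted 1:1000. Lysates in Tris pH 7.5/Triton buffer with phosphatase inhibitors were immunoblotted for GSK3β Ser9 and Akt Thr308/Ser473 phosphorylation, read by ECL.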

[8] = Inhibition of myristoylated AKT3 M229G mutant expressed in HEK293T cells by in vitro immunoprecipitation kinase assay; type: cell-based; details: hek-293t
Procedure, shortened: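 Myristoylated HA-tagged Akt3 was expressed in HEK293T cells, which were lysed in Tris pH 7.5 buffer containing Triton X, protease and phosphatase inhibitors. Lysates were protein-normalised and immunoprecipitated overnight at 4°C on BSA-blocked anti-HA matrix. Kinase activity of the immunoprecipitate was measured in vitro across inhibitor concentrations to derive IC50.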

HEK-293T [9] = experiment: Induction of myristoylated AKT3 M229G mutant Thr308 hyperphosphorylation expressed in HEK293T cells at 10 uM after 30 mins by immunoblotting; type: cell-based
[10] = tested on: RAC-alpha serine/threonine-protein kinase (Homo sapiens), P31749 [M227G]; experiment: Induction of myristoylated AKT1 M227G mutant Thr308 hyperphosphorylation expressed in HEK293 cells after 30 mins by immunoblotting; details: HEK-293
[11] = molecular target: RAC-alpha serine/threonine-protein kinase (Homo sapiens, UniProt P31749, M227G); experiment: Inhibition of myristoylated AKT1 M227G mutant expressed in HEK293T cells by in vitro immunoprecipitation kinase assay; type: cell-based, HEK-293T
Sequence of RAC-alpha serine/threonine-protein kinase (Homo sapiens, UniProt P31749, M227G) (P31749 whole entry M227G): as the sequence (P31749 whole entry) above, with M227G counted along it
Procedure, shortened: as §1

[12] = molecular target: T1, RAC-alpha serine/threonine-protein kinase; experiment: Inhibition of myristoylated wild type AKT1 expressed in HEK293T cells by in vitro immunoprecipitation kinase assay; type: cell-based, HEK-293T
Procedure, shortened: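 Myristoylated HA-tagged wild-type or analog-sensitive Akt1/2/3 expressed in HEK293T cells, then immunoprecipitated on anti-HA matrix. The immunoprecipitate was used in an in vitro kinase assay with Tris pH 7.5 buffer containing 10 mM MgCl2, β-glycerophosphate, orthovanadate and 2 mM DTT. IC50 determined from inhibitor titration.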

HEK-293T [13] = experiment: Induction myristoylated AKT2 M225G mutant Thr308 hyperphosphorylation expressed in HEK293T cells at 10 uM after 30 mins by immunoblotting; type: cell-based
HEK-293T [14] = experiment: Induction of nonmyristoylated AKT2 M225G and kinase dead D289A mutant Thr308 hyperphosphorylation expressed in HEK293T cells at 10 uM after 30 mins by immunoblotting; type: cell-based
HEK-293T [15] = experiment: Induction of myristoylated AKT2 M225G and kinase dead D289A mutant Thr308 hyperphosphorylation expressed in HEK293T cells at 10 uM after 30 mins by immunoblotting; type: cell-based
HEK-293T [16] = experiment: Induction myristoylated AKT2 M225G mutant Ser473 hyperphosphorylation expressed in HEK293T cells at 10 uM after 30 mins by immunoblotting; type: cell-based

Sequence of RAC-alpha serine/threonine-protein kinase (Homo sapiens), P31749 [M227G] (P31749 whole entry M227G): as the sequence (P31749 whole entry) above, with M227G counted along it

For `CC(C)(C)n1nc(Cc2cccc(I)c2)c2c(N)ncnc21`, the Activity [1] was “Dose-dependent effect”, the inhibition [2] was “Active” and the IC50 [3] was 240 nM. The Activity [4] was “inactive”, the Activity [5] was “inactive” and the Activity (HEK-293T [6]) was “Active”. For the same compound, the inhibition [7] was “inactive”, the IC50 [8] was 120 nM and the Activity (HEK-293T [9]) was “Active”. The Activity [10] was “Dose-dependent effect”, the IC50 [11] was 28 nM and the IC50 [12] was > 10000 nM. The Activity (HEK-293T [13]) was “Active”, the Activity (HEK-293T [14]) was “Active” and the Activity (HEK-293T [15]) was “Active”. For the same compound, the Activity (HEK-293T [16]) was “Active”.
